Measurements taken from ChEMBL document CHEMBL1143056, “Enhanced substituted resorcinol hydrophobicity augments tyrosinase inhibition potency” (J Med Chem, 2007).

Tests used:
[1] = target: T1, Tyrosinase (Agaricus bisporus) (UniProt O42713); assay: Inhibition of mushroom tyrosinase at 0.3 uM for 10 min pre-incubated before addition of tyrosine
T1 sequence (whole entry): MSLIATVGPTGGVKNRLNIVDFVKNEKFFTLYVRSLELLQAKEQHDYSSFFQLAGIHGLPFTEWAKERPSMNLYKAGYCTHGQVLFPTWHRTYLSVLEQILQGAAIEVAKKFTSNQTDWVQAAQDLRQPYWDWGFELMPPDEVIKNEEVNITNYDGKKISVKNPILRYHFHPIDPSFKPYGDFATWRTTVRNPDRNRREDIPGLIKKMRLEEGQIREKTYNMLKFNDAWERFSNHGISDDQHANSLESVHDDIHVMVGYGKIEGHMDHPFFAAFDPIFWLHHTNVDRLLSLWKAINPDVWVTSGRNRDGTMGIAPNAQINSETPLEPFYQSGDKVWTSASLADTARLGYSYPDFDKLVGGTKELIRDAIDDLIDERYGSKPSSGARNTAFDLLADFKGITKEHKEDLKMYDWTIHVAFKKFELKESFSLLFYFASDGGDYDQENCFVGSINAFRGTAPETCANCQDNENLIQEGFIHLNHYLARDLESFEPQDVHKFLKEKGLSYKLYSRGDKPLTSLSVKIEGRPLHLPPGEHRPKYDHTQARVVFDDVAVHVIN

[2] = target: T2, Tyrosinase (Agaricus bisporus, UniProt O42713); assay: Inhibition of mushroom tyrosinase
T2 sequence (O42713 whole entry): T1 sequence (whole entry)
How it was run: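 Wells held 50 mM potassium phosphate pH 6.5, tyrosinase at 50 units/mL final and inhibitor in absolute ethanol (5-100 µM final). After 10 min at 25 °C, L-tyrosine was added to 1 mM. Absorbance at 450 nm was read every 5 min against an ethanol-only control. IC50 was taken from the linear zone at 20 min.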

[3] = target: T1, Tyrosinase (Agaricus bisporus); assay: Inhibition of mushroom tyrosinase at 0.3 uM for 10 min pre-incubated before addition of 3.75 mM tyrosine
[4] = target: T1, Tyrosinase (Agaricus bisporus); assay: Inhibition of mushroom tyrosinase at 0.3 uM for 10 min preincubated before addition of 1 mM tyrosine
[5] = target: T1, Tyrosinase (Agaricus bisporus); assay: Inhibition of mushroom tyrosinase at 10 uM for 10 min pre-incubated before addition of tyrosine

| Structure (SMILES) | IC50 [2] | other results |
| --- | --- | --- |
| O=C(O)CCc1ccc(O)cc1O | 1850 nM | inhibition [5]: 80% |
| CC(C)OC(=O)CCc1ccc(O)cc1O | 70 nM |  |
| CCOC(=O)CCc1ccc(O)cc1O | 220 nM |  |

Now from value to compound, other results behind:

| IC50 [2] | Structure (SMILES) | other results |
| --- | --- | --- |
| 150 nM | CCC(C)(C)C(OC(=O)CCc1ccc(O)cc1O)C(C)(C)CC | inhibition [1]: 80%; inhibition [3]: 86%; inhibition [4]: 97% |
| 700 nM | CCCCCCCCOC(=O)CCc1ccc(O)cc1O |  |
| 180 nM | CC(C)(C)COC(=O)CCc1ccc(O)cc1O |  |
| 14900 nM | CC(C)(C)OC(=O)CCc1ccc(O)cc1O |  |
